Assay results taken from ChEMBL document CHEMBL3112447, “Discovery of 1-methyl-1H-imidazole derivatives as potent Jak2 inhibitors” (J Med Chem, 2014).

Assays:
[1] = molecular target: Vascular endothelial growth factor receptor 3 (Homo sapiens, UniProt P35916); assay: Inhibition of human Flt4
Outline: (§1)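 Panel of 82 kinases. Radiometric filter-binding assay with ATP at or near Km. Compound tested at 0.01, 0.10 and 1.0 μM. Values expressed as minimum possible fold selectivity against Jak2.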

[2] = molecular target: Casein kinase II subunit alpha (Homo sapiens, UniProt P68400); assay: Inhibition of human recombinant 6 X His-tagged full length CK2alpha expressed in insect sf21 cells using CK2tide as substrate after 20 mins by fluorescence assay
[3] = molecular target: Non-receptor tyrosine-protein kinase TYK2 (Mus musculus) (UniProt Q9R117); assay: (§2) Inhibition of Tyk2 in mouse BA/F3 cells expressing TEL-Tyk2 assessed as inhibition of STAT5 phosphorylation by Western blotting analysis; assay type: cell-based; settings: BaF3
[4] = molecular target: Non-receptor tyrosine-protein kinase TYK2 (Mus musculus, UniProt Q9R117); assay: as §2; assay type: cell-based; settings: baf3
[5] = Half life in beagle dog at 10 mg/kg, po; assay type: ADME, organism-based, Canis lupus familiaris; set-up: dose 10 mg/kg, route oral; settings: in vivo
Outline: (§3)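 Male beagle dogs. Oral dose 10 mg/kg in 0.1% HPMC, pH 2. IV dose 2.5 mg/kg in 20% TEG/D5W. […] Clearance, Vdss, half-life and oral bioavailability (F%) derived from the plasma profiles.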

[6] = Cytotoxicity against human UKE1 cells expressing Jak2 V617F mutant after 72 hrs by MTS assay; assay type: functional; settings: UKE1, 72 h
[7] = molecular target: Tyrosine-protein kinase JAK1 (Mus musculus, UniProt P52332); assay: (§4) Inhibition of Jak1 in mouse BA/F3 cells expressing TEL-Jak1 assessed as inhibition of STAT5 phosphorylation by Western blotting analysis; assay type: cell-based, BaF3
[8] = molecular target: Tyrosine-protein kinase JAK1 (Mus musculus) (UniProt P52332); assay: as §4; assay type: cell-based; settings: BaF3
Canis familiaris = assay: AUC (0 to 12 hrs) in beagle dog at 10 mg/kg, po; assay type: ADME, organism-based, Canis lupus familiaris, Plasma; set-up: time < 12 hr, dose 10 mg/kg, route oral; settings: in vivo; outline: as §3
Mus musculus [9] = assay: In vivo inhibition of Jak2 in mouse transfected with mouse BA/F3 cells expressing TEL-Jak2 assessed as inhibition of STAT5 phosphorylation at 3 mg/kg, po after 8 hrs by Western blotting analysis; assay type: functional; settings: BaF3, 8 h
Outline: (§5)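 Mice bearing BaF3 TEL-JAK2 cells given a single oral dose of 3, 5 or 10 mg/kg and sacrificed at various times after dosing. Spleen lysates probed for phospho-STAT5 and total STAT5 by Western blot, and pSTAT5 inhibition assessed.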

Mus musculus [10] = assay: Toxicity in SCID mouse xenografted with human UKE1 cells assessed as body weight loss at 10 mg/kg, po bid administered for 14 days measured on day 31 (reference value: 7.1%); assay type: organism-based; set-up: dose 10 mg/kg, route oral; settings: in vivo, 336 h
Outline: (§6)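 UKE-1 cells mixed with matrigel implanted subcutaneously in female SCID mice. On day 15, mice randomized at a mean tumor volume of about 150 mm³. Oral gavage twice daily at 3 or 10 mg/kg, or vehicle, for 14 days. Tumor volume and body weight tracked through the dosing phase.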

[11] = molecular target: Proto-oncogene tyrosine-protein kinase receptor Ret (Homo sapiens, UniProt P07949); assay: Inhibition of human Ret; outline: as §1
[12] = molecular target: Tyrosine-protein kinase JAK3 (Mus musculus) (UniProt Q62137); assay: (§7) Inhibition of Jak3 in mouse BA/F3 cells expressing TEL-Jak3 assessed as inhibition of STAT5 phosphorylation by Western blotting analysis; assay type: cell-based; settings: BaF3
[13] = molecular target: Tyrosine-protein kinase JAK3 (Mus musculus, UniProt Q62137); assay: as §7; assay type: cell-based, BaF3
Aurora kinase A = Aurora kinase A (Homo sapiens, UniProt O14965); assay: Inhibition of human aurora A kinase; outline: as §1
[14] = molecular target: Vascular endothelial growth factor receptor 2 (Homo sapiens, UniProt P35968); assay: Inhibition of human KDR; outline: as §1
[15] = Cytotoxicity against mouse BA/F3 cells expressing TEL-Jak1 after 72 hrs by MTS assay; assay type: functional; settings: BaF3, 72 h
Outline: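 BaF3 cells transfected with the kinase domain of Jak1, Jak3 or Tyk2 (TEL fusions). Growth inhibition measured as the counter-screen for cellular selectivity.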

Mus musculus [16] = assay: Toxicity in SCID mouse xenografted with human UKE1 cells assessed as body weight loss at 3 mg/kg, po bid administered for 14 days measured on day 31 (reference value: 7.1%); assay type: organism-based; set-up: dose 3 mg/kg, route oral; settings: in vivo, 336 h; outline: as §6
[17] = molecular target: T1, Tyrosine-protein kinase JAK3 (Homo sapiens, UniProt P52333); assay: Inhibition of human JAK3; outline: as §1
T1 sequence (P52333 whole entry): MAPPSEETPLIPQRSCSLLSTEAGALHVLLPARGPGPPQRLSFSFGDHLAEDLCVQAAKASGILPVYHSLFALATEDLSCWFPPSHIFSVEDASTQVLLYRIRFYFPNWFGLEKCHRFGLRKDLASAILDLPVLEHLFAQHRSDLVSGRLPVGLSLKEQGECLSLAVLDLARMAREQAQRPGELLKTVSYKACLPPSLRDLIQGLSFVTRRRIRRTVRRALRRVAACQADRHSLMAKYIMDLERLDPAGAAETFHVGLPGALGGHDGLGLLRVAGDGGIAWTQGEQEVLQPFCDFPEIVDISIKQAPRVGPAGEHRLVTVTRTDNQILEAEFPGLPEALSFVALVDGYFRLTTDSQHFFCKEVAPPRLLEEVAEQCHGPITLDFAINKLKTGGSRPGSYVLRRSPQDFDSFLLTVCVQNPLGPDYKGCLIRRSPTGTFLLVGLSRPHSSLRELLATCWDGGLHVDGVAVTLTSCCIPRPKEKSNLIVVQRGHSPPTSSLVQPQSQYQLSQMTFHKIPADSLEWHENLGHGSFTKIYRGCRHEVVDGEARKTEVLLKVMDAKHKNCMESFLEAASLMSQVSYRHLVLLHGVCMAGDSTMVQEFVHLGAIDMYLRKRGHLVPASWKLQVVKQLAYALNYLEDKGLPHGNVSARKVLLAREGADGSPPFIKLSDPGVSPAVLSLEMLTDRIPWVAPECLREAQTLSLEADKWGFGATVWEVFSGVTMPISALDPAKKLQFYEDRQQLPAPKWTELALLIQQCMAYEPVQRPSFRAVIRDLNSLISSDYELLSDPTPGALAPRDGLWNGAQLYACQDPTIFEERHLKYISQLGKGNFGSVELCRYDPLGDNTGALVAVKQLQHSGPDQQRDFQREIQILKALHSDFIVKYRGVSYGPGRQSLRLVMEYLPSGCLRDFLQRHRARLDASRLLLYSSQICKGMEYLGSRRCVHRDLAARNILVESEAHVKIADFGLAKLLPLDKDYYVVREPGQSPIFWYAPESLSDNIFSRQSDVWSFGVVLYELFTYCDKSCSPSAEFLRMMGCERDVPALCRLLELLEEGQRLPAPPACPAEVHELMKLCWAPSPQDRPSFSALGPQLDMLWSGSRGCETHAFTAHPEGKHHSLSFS

Mus musculus [18] = assay: In vivo inhibition of Jak2 in po dose3d mouse transfected with mouse BA/F3 cells expressing TEL-Jak2 assessed as inhibition of STAT5 phosphorylation after 6 to 12 hrs by Western blotting analysis; assay type: functional, organism-based; settings: BaF3; outline: as §5
[19] = Antitumor activity against human UKE1 cells xenografted in SCID mouse assessed as tumor growth inhibition at 3 mg/kg, po bid administered for 14 days measured on day 28; assay type: functional; settings: read-out: TGI; outline: as §6
[20] = molecular target: Tyrosine-protein kinase Fgr (Homo sapiens, UniProt P09769); assay: Inhibition of human Fgr; outline: as §1
Chain of Tyrosine-protein kinase Fgr (P09769 whole entry): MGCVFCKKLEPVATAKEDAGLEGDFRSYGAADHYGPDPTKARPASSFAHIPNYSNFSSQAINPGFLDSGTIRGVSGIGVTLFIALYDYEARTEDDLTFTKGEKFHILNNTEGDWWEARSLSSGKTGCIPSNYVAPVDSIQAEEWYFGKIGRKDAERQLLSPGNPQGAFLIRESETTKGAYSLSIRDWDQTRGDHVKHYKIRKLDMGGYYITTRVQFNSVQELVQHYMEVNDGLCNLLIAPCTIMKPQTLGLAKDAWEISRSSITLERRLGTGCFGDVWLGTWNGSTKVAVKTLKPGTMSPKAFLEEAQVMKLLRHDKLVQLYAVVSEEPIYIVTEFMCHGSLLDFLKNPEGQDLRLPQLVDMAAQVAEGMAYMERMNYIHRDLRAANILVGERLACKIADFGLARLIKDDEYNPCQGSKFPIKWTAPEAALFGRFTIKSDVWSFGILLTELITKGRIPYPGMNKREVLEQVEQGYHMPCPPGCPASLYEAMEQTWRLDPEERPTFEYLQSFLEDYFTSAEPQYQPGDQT

Chain of Aurora kinase A (O14965 whole entry): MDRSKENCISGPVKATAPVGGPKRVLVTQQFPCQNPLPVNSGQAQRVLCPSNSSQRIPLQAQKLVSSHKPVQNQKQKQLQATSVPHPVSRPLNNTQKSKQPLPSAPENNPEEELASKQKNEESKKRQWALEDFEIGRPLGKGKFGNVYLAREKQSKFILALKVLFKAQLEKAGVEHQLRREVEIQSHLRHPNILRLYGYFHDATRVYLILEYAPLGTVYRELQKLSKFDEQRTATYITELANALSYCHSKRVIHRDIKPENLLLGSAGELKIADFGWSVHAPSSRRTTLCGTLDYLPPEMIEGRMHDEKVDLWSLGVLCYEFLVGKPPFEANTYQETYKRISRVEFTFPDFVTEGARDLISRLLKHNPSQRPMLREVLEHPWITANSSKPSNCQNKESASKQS
Chain of Proto-oncogene tyrosine-protein kinase receptor Ret (P07949 whole entry): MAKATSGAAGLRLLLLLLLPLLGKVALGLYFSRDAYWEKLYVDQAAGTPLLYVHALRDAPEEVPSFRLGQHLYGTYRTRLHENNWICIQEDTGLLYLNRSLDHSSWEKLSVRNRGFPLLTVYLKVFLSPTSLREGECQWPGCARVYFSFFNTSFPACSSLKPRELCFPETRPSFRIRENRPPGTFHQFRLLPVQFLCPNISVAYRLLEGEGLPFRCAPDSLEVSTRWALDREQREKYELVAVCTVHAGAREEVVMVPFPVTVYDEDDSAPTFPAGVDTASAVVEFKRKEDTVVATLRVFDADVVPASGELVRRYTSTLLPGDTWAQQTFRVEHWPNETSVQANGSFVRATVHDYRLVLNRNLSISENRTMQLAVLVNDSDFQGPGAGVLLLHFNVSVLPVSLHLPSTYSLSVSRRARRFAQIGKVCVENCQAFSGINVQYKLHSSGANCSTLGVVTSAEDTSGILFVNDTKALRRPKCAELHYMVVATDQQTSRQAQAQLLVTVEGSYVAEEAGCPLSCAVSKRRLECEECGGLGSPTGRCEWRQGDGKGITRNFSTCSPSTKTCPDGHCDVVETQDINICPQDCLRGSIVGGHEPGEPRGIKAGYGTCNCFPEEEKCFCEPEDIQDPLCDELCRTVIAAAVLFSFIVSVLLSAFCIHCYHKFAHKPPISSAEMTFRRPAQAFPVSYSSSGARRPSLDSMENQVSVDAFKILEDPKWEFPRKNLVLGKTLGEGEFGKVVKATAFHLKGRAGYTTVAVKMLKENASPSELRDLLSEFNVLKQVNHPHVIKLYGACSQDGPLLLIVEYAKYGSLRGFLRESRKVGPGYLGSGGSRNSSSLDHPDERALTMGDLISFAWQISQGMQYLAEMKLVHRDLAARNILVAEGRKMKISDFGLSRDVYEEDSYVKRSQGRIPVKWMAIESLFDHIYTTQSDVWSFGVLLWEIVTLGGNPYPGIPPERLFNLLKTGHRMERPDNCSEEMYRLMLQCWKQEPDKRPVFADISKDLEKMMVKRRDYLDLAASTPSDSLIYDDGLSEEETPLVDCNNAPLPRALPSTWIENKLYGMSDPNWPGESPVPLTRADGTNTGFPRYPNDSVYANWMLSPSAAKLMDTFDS
Chain of Vascular endothelial growth factor receptor 2 (P35968 whole entry): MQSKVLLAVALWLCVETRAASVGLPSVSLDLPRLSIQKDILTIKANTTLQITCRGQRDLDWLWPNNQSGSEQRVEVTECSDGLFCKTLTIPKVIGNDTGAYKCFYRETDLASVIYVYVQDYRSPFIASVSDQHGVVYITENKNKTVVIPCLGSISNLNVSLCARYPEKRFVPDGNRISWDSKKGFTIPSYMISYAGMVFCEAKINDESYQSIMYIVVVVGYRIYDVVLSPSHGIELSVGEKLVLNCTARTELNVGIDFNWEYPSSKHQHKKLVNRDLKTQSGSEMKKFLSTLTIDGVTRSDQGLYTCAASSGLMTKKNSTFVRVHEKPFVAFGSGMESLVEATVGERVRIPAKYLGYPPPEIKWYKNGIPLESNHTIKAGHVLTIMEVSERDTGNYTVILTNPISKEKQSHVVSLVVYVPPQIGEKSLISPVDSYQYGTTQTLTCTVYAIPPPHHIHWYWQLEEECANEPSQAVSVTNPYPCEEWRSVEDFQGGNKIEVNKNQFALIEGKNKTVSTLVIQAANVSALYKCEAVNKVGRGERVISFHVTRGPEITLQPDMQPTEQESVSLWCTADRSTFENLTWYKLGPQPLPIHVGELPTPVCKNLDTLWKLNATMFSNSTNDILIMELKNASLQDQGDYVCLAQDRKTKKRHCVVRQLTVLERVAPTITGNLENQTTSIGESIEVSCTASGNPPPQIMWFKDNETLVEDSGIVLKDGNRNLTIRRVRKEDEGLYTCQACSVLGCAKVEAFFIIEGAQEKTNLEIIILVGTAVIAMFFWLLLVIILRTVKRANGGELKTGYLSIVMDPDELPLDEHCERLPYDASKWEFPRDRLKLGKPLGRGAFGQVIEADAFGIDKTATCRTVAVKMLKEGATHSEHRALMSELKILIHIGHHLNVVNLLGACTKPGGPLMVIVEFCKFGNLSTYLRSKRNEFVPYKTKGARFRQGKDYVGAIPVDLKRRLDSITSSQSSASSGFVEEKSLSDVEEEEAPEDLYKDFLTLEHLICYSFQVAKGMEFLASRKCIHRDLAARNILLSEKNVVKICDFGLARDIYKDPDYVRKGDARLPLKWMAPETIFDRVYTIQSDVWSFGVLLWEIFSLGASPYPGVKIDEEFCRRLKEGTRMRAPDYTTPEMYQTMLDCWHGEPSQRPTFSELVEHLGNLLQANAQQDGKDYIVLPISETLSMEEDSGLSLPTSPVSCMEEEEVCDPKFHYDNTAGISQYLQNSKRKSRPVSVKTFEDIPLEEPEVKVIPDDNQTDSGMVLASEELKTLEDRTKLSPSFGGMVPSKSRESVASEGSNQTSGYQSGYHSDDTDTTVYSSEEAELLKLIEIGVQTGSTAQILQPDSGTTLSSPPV
Chain of Tyrosine-protein kinase JAK3 (Mus musculus, UniProt Q62137) (Q62137 whole entry): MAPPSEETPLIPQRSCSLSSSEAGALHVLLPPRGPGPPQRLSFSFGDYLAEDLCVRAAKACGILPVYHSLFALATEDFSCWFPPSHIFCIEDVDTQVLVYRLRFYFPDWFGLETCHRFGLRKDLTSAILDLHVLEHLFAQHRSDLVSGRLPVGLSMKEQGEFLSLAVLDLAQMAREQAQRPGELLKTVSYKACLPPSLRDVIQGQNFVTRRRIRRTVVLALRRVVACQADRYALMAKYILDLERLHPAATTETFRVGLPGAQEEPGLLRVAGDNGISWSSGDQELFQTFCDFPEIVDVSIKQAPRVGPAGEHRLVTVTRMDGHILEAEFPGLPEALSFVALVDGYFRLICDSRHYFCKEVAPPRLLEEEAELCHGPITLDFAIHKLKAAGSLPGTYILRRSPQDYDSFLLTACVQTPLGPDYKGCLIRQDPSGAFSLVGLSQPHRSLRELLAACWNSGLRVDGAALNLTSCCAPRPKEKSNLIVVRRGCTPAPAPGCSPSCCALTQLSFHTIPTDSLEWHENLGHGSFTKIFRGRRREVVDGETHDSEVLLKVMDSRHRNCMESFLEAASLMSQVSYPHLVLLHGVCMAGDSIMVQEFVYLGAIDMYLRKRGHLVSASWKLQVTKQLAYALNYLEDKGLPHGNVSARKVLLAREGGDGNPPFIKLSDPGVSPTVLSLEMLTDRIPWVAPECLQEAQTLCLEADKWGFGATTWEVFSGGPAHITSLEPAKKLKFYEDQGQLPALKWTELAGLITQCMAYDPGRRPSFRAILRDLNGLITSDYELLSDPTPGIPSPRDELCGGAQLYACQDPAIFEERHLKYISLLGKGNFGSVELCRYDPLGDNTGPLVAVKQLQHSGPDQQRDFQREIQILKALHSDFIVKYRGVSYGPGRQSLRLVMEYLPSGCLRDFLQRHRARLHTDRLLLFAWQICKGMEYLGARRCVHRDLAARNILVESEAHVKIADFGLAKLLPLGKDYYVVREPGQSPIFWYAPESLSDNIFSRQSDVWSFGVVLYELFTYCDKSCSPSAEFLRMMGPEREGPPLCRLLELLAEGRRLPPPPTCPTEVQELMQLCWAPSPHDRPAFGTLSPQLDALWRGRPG
Chain of Tyrosine-protein kinase JAK3 (Mus musculus) (Q62137 whole entry): as above
Chain of Casein kinase II subunit alpha (P68400 whole entry): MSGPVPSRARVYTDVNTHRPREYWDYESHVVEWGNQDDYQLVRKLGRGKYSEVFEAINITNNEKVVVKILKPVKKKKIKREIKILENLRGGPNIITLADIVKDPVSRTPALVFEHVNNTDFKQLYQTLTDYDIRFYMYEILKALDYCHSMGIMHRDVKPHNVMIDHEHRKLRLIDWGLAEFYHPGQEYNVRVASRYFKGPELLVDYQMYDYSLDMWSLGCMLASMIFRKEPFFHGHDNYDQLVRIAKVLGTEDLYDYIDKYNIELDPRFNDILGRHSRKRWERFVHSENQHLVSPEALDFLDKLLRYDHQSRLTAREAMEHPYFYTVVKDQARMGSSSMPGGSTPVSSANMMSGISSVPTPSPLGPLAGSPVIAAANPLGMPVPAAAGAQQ

IC50 [1]: 40 nM | IC50 [2]: > 30000 nM | inhibition [3]: Dose-dependent effect | IC50 [4]: 240 nM | half-life [5]: 7.6 h | IC50 [7]: 260 nM | inhibition [8]: Dose-dependent effect | AUC (Canis familiaris): 45 µM·h | IC50 [11]: 46 nM | inhibition [12]: Dose-dependent effect | IC50 [13]: 2000 nM | IC50 (Aurora kinase A): 58 nM | IC50 [14]: 22 nM | IC50 [17]: 35 nM | IC50 [20]: 33 nM
Structure (SMILES): C[C@H](Nc1nc(Nc2cn(C)cn2)c2cc[nH]c2n1)c1ncc(F)cn1
GI50 [6]: 55 nM | inhibition in vivo at 3 mg/kg (Mus musculus [9]): 30% | Activity (Mus musculus [10]): 3.1% | GI50 [15]: 220 nM | Activity (Mus musculus [16]): 7.2% | inhibition (Mus musculus [18]): Dose-dependent effect | inhibition in vivo at 3 mg/kg [19]: 50%
